Values after ≈ are worked out from the molar mass of the structure shown.
Experiments:
[1] = tested on: Mycobacterium tuberculosis; experiment: Antimycobacterial activity against Mycobacterium tuberculosis in 7H12 medium by microplate alamar blue assay; format: functional
Procedure, shortened: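 Microplate alamar blue assay against M. tuberculosis in 7H12 medium (7H9 plus casitone, palmitic acid, albumin and catalase). MIC is reported in µM.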

[2] = tested on: Mycobacterium tuberculosis; experiment: Antimycobacterial activity against Mycobacterium tuberculosis in GAS medium by microplate alamar blue assay; format: functional
Procedure, shortened: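 Microplate alamar blue assay against M. tuberculosis grown in glycerol-alanine-salts (GAS) medium. MIC is reported in µM.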

Mycolicibacterium vaccae [3] = experiment: Antibacterial activity against Mycobacterium vaccae IMET 10670 after 44 hrs by Kirby-Bauer agar diffusion assay; format: functional
Procedure, shortened: (§1)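 Test solutions for the agar diffusion assay were 20 mM in DMSO, diluted 10-fold with MeOH to 2 mM. M. vaccae plates were incubated at 37 °C for 44 h. Inhibition zones are recorded in mm, with unclear or very unclear zones flagged.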

Bacillus spizizenii [4] = experiment: Antibacterial activity against Bacillus subtilis ATCC 6633 after 21 hrs by Kirby-Bauer agar diffusion assay; format: functional
Procedure, shortened: (§2)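 Agar diffusion assay. Test solutions were made at 20 mM in DMSO and diluted 10-fold with MeOH to 2 mM. Plates were incubated at 37 °C for 21 h. Inhibition zone diameters are recorded in mm, with unclear or very unclear zones flagged.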

Pseudomonas aeruginosa [5] = experiment: Antibacterial activity against wild type Pseudomonas aeruginosa K799 after 21 hrs by Kirby-Bauer agar diffusion assay; format: functional; procedure, shortened: as §2
Pseudomonas aeruginosa [6] = experiment: Antibacterial activity against Pseudomonas aeruginosa K799/61 after 21 hrs by Kirby-Bauer agar diffusion assay; format: functional; procedure, shortened: as §2
Micrococcus luteus [7] = experiment: Antibacterial activity against Micrococcus luteus ATCC 10240 after 21 hrs by Kirby-Bauer agar diffusion assay; format: functional; procedure, shortened: as §2
Staphylococcus aureus = experiment: Antibacterial activity against Staphylococcus aureus SG511 after 21 hrs by Kirby-Bauer agar diffusion assay; format: functional; procedure, shortened: as §2
Escherichia coli [8] = experiment: Antibacterial activity against Escherichia coli DC2 assessed as unclear inhibition zone after 21 hrs by Kirby-Bauer agar diffusion assay; format: functional; procedure, shortened: as §2
Escherichia coli [9] = experiment: Antibacterial activity against Escherichia coli DC2 after 21 hrs by Kirby-Bauer agar diffusion assay; format: functional; procedure, shortened: as §2
Pseudomonas aeruginosa [10] = experiment: Antibacterial activity against Pseudomonas aeruginosa K799/61 assessed as unclear inhibition zone after 21 hrs by Kirby-Bauer agar diffusion assay; format: functional; procedure, shortened: as §2
Pseudomonas aeruginosa [11] = experiment: Antibacterial activity against wild type Pseudomonas aeruginosa K799 assessed as unclear inhibition zone after 21 hrs by Kirby-Bauer agar diffusion assay; format: functional; procedure, shortened: as §2
Mycolicibacterium vaccae [12] = experiment: Antibacterial activity against Mycobacterium vaccae IMET 10670 assessed as very unclear inhibition zone after 44 hrs by Kirby-Bauer agar diffusion assay; format: functional; procedure, shortened: as §1
Micrococcus luteus [13] = experiment: Antibacterial activity against Micrococcus luteus ATCC 10240 assessed as very unclear inhibition zone after 21 hrs by Kirby-Bauer agar diffusion assay; format: functional; procedure, shortened: as §2
Pseudomonas aeruginosa [14] = experiment: microbe, parasite or virus in culture; settings: K799/61, 21 h, read-out: DIZ
Bacillus spizizenii [15] = experiment: Antibacterial activity against Bacillus subtilis ATCC 6633 at 1.66 microg/ml after 21 hrs by Kirby-Bauer agar diffusion assay; format: functional; settings: ATCC 6633, 21 h, read-out: DIZ
Mycolicibacterium vaccae [16] = experiment: Antibacterial activity against Mycobacterium vaccae IMET 10670 assessed as unclear inhibition zone after 44 hrs by Kirby-Bauer agar diffusion assay; format: functional; procedure, shortened: as §1

| SMILES | MIC [1] [µM] | MIC [2] [µM] | diameter of the inhibition zone (DIZ) (Mycolicibacterium vaccae [3]) [mm] | diameter of the inhibition zone (DIZ) (Bacillus spizizenii [4]) [mm] | diameter of the inhibition zone (DIZ) (Pseudomonas aeruginosa [5]) [mm] | diameter of the inhibition zone (DIZ) (Micrococcus luteus [7]) [mm] | diameter of the inhibition zone (DIZ) (Staphylococcus aureus) [mm] | other results |
| --- | --- | --- | --- | --- | --- | --- | --- | --- |
| C=CCONC(=O)c1cc([N+](=O)[O-])cc(C(F)(F)F)c1 | > 100 | 43.2 (≈ 12.5 µg/mL) | – | – | – | – | – | – |
| C=CCONC(=O)c1ccc([N+](=O)[O-])cc1 | > 100 | 37.6 (≈ 8.36 µg/mL) | – | – | – | – | – | – |
| CO[C@H]1/C=C/O[C@@]2(C)Oc3c(C)c(O)c4c(O)c(c(/C=N/N5CCN(C)CC5)c(O)c4c3C2=O)NC(=O)/C(C)=C\C=C\[C@H](C)[C@H](O)[C@@H](C)[C@@H](O)[C@@H](C)[C@H](OC(C)=O)[C@@H]1C [RIFAMPIN] | 0.03 (≈ 0.0247 µg/mL) | < 0.016 | – | – | – | – | – | – |
| CC(C)(C)[Si](C)(C)ONC(=O)c1cc([N+](=O)[O-])cc(C(F)(F)F)c1 | > 100 | > 100 | 14 | 20 | 0 | 0 | 0 | diameter of the inhibition zone (DIZ) (Pseudomonas aeruginosa [6]): 0 mm; diameter of the inhibition zone (DIZ) (Escherichia coli [8]): 17 mm |
| CCOc1ccc(C(=O)NOCc2ccccc2)cc1 | > 100 | 47.3 (≈ 12.8 µg/mL) | – | – | – | – | – | – |
| CCOc1ccc(C(=O)NO)cc1 | 48.1 (≈ 8.71 µg/mL) | > 100 | 0 | 20 | 0 | 0 | 17 | diameter of the inhibition zone (DIZ) (Escherichia coli [9]): 0 mm; diameter of the inhibition zone (DIZ) (Pseudomonas aeruginosa [10]): 14 mm |
| O=C(NOCc1ccccc1)c1ccc(F)cc1 | > 100 | 42.3 (≈ 10.4 µg/mL) | – | – | – | – | – | – |
| C=CCONC(=O)CC(=O)OCc1ccc([N+](=O)[O-])cc1 | 98.7 (≈ 29 µg/mL) | 98.6 (≈ 29 µg/mL) | – | – | – | – | – | – |
| CC(C)(C)[Si](C)(C)ONC(=O)CC(=O)OCc1ccc([N+](=O)[O-])cc1 | > 100 | 3.04 (≈ 1.12 µg/mL) | – | – | – | – | – | – |
| O=C(NO)c1cc([N+](=O)[O-])cc(C(F)(F)F)c1 | 19.5 (≈ 4.87 µg/mL) | > 100 | – | – | – | – | – | – |
| O=C(CC(=O)OCc1ccccc1)NOCc1ccccc1 | 86.6 (≈ 25.9 µg/mL) | 27.1 (≈ 8.11 µg/mL) | – | – | – | – | – | – |
| C=CCONC(=O)c1ccccc1 | > 100 | > 100 | – | – | – | – | – | – |
| CC(C)(C)[Si](C)(C)ONC(=O)c1ccccc1 | > 50 | 24.3 (≈ 6.11 µg/mL) | 26 | 0 | 14 | 0 | 0 | diameter of the inhibition zone (DIZ) (Pseudomonas aeruginosa [11]): 18 mm; diameter of the inhibition zone (DIZ) (Escherichia coli [9]): 0 mm; diameter of the inhibition zone (DIZ) (Pseudomonas aeruginosa [6]): 0 mm |
| O=C(CC(=O)OCc1ccc([N+](=O)[O-])cc1)NO | > 100 | > 100 | – | – | – | – | – | – |
| O=C(NO)c1ccc(Cl)cc1 | > 100 | > 100 | – | 0 | 0 | 0 | 0 | diameter of the inhibition zone (DIZ) (Escherichia coli [9]): 16 mm; diameter of the inhibition zone (DIZ) (Mycolicibacterium vaccae [12]): 15.5 mm; diameter of the inhibition zone (DIZ) (Pseudomonas aeruginosa [10]): 18 mm |
| O=C(NOCc1ccccc1)c1ccccc1 | > 100 | 48.5 (≈ 11 µg/mL) | – | – | – | – | – | – |
| COC(=O)c1cc([N+](=O)[O-])cc(C(F)(F)F)c1 | > 100 | 30 (≈ 7.46 µg/mL) | – | – | – | – | – | – |
| O=C(NO)c1ccc(F)cc1 | > 100 | > 100 | – | – | – | – | – | – |
| O=C(NOCc1ccccc1)c1cc([N+](=O)[O-])cc(C(F)(F)F)c1 | > 100 | 10.7 (≈ 3.62 µg/mL) | 45 | 16 | 0 | 14 | 20 | diameter of the inhibition zone (DIZ) (Escherichia coli [9]): 0 mm; diameter of the inhibition zone (DIZ) (Micrococcus luteus [13]): 20 mm; diameter of the inhibition zone (DIZ) (Pseudomonas aeruginosa [6]): 0 mm |
| O=C(O)c1cn(C2CC2)c2cc(N3CCNCC3)c(F)cc2c1=O [CIPROFLOXACIN] | – | – | 20 | – | 23 | 0 | 18 | diameter of the inhibition zone (DIZ) (Pseudomonas aeruginosa [6]): 19 mm; zone of inhibition at 1.66 µg/mL (Pseudomonas aeruginosa [14]): 26 mm; zone of inhibition at 1.66 µg/mL (Bacillus spizizenii [15]): 19 mm |
| O=C(NOCc1ccccc1)c1cc(Br)cc(C(F)(F)F)c1 | > 100 | 80.5 (≈ 30.1 µg/mL) | 26 | 17.5 | 0 | 16 | 20 | diameter of the inhibition zone (DIZ) (Escherichia coli [9]): 10 mm; diameter of the inhibition zone (DIZ) (Mycolicibacterium vaccae [16]): 32 mm; diameter of the inhibition zone (DIZ) (Pseudomonas aeruginosa [6]): 0 mm |
| O=C(NOCc1ccccc1)c1ccc([N+](=O)[O-])cc1 | 90.4 (≈ 24.6 µg/mL) | 13.6 (≈ 3.7 µg/mL) | – | – | – | – | – | – |
| O=C(NOCc1ccccc1)c1ccc(Cl)cc1 | 47.3 (≈ 12.4 µg/mL) | 15.5 (≈ 4.07 µg/mL) | 15 | 19 | 14 | 19 | 19 | diameter of the inhibition zone (DIZ) (Escherichia coli [9]): 0 mm; diameter of the inhibition zone (DIZ) (Pseudomonas aeruginosa [6]): 14 mm |
| O=C(NO)c1ccc([N+](=O)[O-])cc1 | 7.79 (≈ 1.42 µg/mL) | 0.71 (≈ 0.129 µg/mL) | 30 | 0 | 13 | 0 | 0 | diameter of the inhibition zone (DIZ) (Escherichia coli [9]): 0 mm; diameter of the inhibition zone (DIZ) (Mycolicibacterium vaccae [16]): 33 mm; diameter of the inhibition zone (DIZ) (Pseudomonas aeruginosa [6]): 0 mm |

Reference: ChEMBL document CHEMBL3627706, “Syntheses and evaluation of substituted aromatic hydroxamates and hydroxamic acids that target Mycobacterium tuberculosis” (2015)
